These results are taken from ChEMBL document CHEMBL1124308, “Renin inhibitors. Dipeptide analogues of angiotensinogen utilizing a structurally modified phenylalanine residue to impart proteolytic stability” (J Med Chem, 1988).

For one data set, the system named is chymotrypsin. Description: The compound was tested […] for chymotrypsin susceptibility (degradation). It counts as ADME.
Data set [1] has as its target T1, Renin (Homo sapiens, UniProt P00797).
T1 sequence (P00797 whole entry): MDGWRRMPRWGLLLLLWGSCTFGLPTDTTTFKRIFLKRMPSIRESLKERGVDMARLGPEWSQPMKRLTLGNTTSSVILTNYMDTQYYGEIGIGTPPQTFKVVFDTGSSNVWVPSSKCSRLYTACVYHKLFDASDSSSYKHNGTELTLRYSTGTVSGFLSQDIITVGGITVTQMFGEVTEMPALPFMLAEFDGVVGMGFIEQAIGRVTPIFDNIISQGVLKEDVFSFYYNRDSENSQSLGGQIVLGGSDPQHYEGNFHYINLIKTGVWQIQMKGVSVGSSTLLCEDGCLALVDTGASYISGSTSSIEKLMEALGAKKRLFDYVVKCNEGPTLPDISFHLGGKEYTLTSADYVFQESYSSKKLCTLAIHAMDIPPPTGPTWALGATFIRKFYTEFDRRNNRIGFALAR
Description: Inhibition of purified human renin (pH 6.0).

For data set [2], the target named is T1, Renin. Briefly: Inhibition of human plasma renin (pH 7.4). It counts as cell-free. The gist of the method:
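Plasma renin assay at pH 7.4, adapted from an earlier method: 0.10 M HEPES buffer in place of maleate, incubation lengthened to 2.5 h, and angiotensin I measured by radioimmunoassay on the whole incubation sample. IC50 reported in nM.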

In the next data set the target is Pepsin A (Sus scrofa) (UniProt P00791). Description: Inhibition of porcine pepsin enzyme at 1*10e-5. To be noted: concentration not given here.
Pepsin A (Sus scrofa), sequence (P00791 60-385 limits assumed): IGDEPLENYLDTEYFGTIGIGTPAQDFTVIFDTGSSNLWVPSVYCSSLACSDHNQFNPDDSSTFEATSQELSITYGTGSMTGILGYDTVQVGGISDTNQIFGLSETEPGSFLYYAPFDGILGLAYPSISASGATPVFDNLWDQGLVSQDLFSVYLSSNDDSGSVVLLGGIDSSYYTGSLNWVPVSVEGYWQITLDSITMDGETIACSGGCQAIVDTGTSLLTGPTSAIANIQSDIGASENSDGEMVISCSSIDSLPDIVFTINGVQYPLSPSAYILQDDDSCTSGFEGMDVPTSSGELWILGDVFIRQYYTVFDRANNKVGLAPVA
Data set [3] is described as follows: (§1) Ratio of IC50 value for human plasma renin(pH 7.4) and purified human renin(pH 6.0). It counts as functional.
In another data set the target is T2, Cathepsin D (Bos taurus) (UniProt P80209).
T2 sequence (whole entry): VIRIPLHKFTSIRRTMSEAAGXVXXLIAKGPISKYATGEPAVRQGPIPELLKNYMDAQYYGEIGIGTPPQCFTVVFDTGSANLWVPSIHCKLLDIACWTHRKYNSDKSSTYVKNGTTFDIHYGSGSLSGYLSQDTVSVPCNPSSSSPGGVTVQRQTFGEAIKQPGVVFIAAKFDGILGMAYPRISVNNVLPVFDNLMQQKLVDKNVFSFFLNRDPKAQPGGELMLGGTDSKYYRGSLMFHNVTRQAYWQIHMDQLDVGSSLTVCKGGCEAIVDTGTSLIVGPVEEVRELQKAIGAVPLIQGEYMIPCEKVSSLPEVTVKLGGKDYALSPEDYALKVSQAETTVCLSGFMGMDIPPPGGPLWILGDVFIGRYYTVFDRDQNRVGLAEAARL
Briefly: Inhibition of bovine cathepsin D at 1*10e-5. The following applies: concentration not given here.

Data set [4] is described as follows: as §1.

pIC50: −log10 of the molar value.

Turning to `COc1ccc(C[C@H](NC(=O)N2CCOCC2)C(=O)N[C@@H](Cc2cnc[nH]2)C(=O)N[C@@H](CC2CCCCC2)[C@@H](O)[C@@H](O)CC(C)C)cc1`, the half-life with chymotrypsin stood at 727 min. The pIC50 against Renin [1] was 9.12; against Renin [2], 8.62.
Compound `CC(C)C[C@H](O)[C@H](O)[C@H](CC1CCCCC1)NC(=O)[C@H](Cc1c[nH]cn1)NC(=O)[C@H](Cc1ccccc1)NC(=O)N1CCNCC1` had a half-life with chymotrypsin of 6.9 min. Further, the inhibition against Pepsin A (Sus scrofa) and at Cathepsin D (Bos taurus) was 0% each time. Also, the Ratio in data set [3] stood at 6.9. On Renin [2], this compound showed a negative-log IC50 (pIC50) of 8.35.
Consider `COc1ccc(C[C@H](NC(=O)N2CCOCC2)C(=O)N[C@@H](Cc2c[nH]cn2)C(=O)N[C@@H](CC2CCCCC2)[C@@H](O)[C@@H](O)CC(C)C)cc1`, for which the inhibition stood at 4% against Pepsin A (Sus scrofa) and 3% at Cathepsin D (Bos taurus). Also, the Ratio in data set [3] worked out at 3.2.
`CC(C)C[C@H](O)[C@H](O)[C@H](CC1CCCCC1)NC(=O)[C@H](Cc1c[nH]cn1)NC(=O)[C@@H](CC(=O)N1CCOCC1)Cc1ccccc1`: in the data set with chymotrypsin, the half-life worked out at 227 min. Moreover, the inhibition at Pepsin A (Sus scrofa) and against Cathepsin D (Bos taurus) was 0% in each case. Besides, the values for the pIC50 against Renin [1] and against Renin [2] were 9.54 and 8.89, respectively. Further, in data set [4], the Ratio came out at 4.5.
`CC(C)C[C@H](O)[C@H](O)[C@H](CC1CCCCC1)NC(=O)[C@H](Cc1c[nH]cn1)NC(=O)/C(=C/c1ccccc1)CC(=O)N1CCOCC1` returned a half-life in the data set with chymotrypsin of 1260 min. The values for the inhibition against Pepsin A (Sus scrofa) and against Cathepsin D (Bos taurus) were 8% and 0%, respectively. Besides, the pIC50 against Renin [1] is 9.10; at Renin [2] it was 8.68. Also, the Ratio in data set [3] was 2.7.
In the case of `CC(C)C[C@H](O)[C@H](O)[C@H](CC1CCCCC1)NC(=O)[C@H](Cc1c[nH]cn1)NC(=O)[C@H](Cc1ccccc1)NC(=O)N1CCC(O)CC1`, the half-life with chymotrypsin worked out at 3.3 min. In addition, the inhibition against Pepsin A (Sus scrofa) was found to be 4%; at Cathepsin D (Bos taurus), 2%. Further, the pIC50 against Renin [1] was 9.38; at Renin [2] it was 9.17. For the same compound, in data set [3], the Ratio is 1.6.
Regarding `CC(C)C[C@H](O)[C@H](O)[C@H](CC1CCCCC1)NC(=O)[C@H](Cc1c[nH]cn1)NC(=O)[C@@H](Cc1ccccc1)NC(=O)N1CCOCC1`, the inhibition against Pepsin A (Sus scrofa) is 2%; on Cathepsin D (Bos taurus), 1%. Besides, the results for the pIC50 on Renin [1] and against Renin [2] were 7.85 and 6.85, respectively. Also, the Ratio in data set [3] is 10.
Take `CC(C)C[C@H](O)[C@H](O)[C@H](CC1CCCCC1)NC(=O)[C@H](Cc1cnc[nH]1)NC(=O)[C@H](Cc1ccccc1)NC(=O)N(C)CCO`: the half-life with chymotrypsin amounted to 34.3 min. Besides, the pIC50 against Renin [1] was 9.26; at Renin [2], 9.01.
In the data set on chymotrypsin, `CC(C)C[C@H](O)[C@H](O)[C@H](CC1CCCCC1)NC(=O)[C@H](Cc1c[nH]cn1)NC(=O)[C@H](Cc1ccccc1)OC(=O)N1CCOCC1` came in with a half-life of 233 min. Also, the inhibition against Pepsin A (Sus scrofa) and against Cathepsin D (Bos taurus) was 0% each time. Further, the pIC50 was 9.09 against Renin [1] and 8.52 against Renin [2]. Besides, the Ratio in data set [3] stood at 3.7.
In the case of `CC(C)C[C@H](O)[C@H](O)[C@H](CC1CCCCC1)NC(=O)[C@H](Cc1c[nH]cn1)NC(=O)[C@@H](NC(=O)N1CCOCC1)C(C)(C)c1ccccc1`, the inhibition against Pepsin A (Sus scrofa) and against Cathepsin D (Bos taurus) was 3% each time. In data set [3], the Ratio came to 25.
`CC(C)C[C@H](O)[C@H](O)[C@H](CC1CCCCC1)NC(=O)[C@H](Cc1cnc[nH]1)NC(=O)[C@@H](NC(=O)N1CCOCC1)C(C)(C)c1ccccc1`: the pIC50 on Renin [1] was 8.59; against Renin [2], 7.19.
Consider `CC(C)C[C@H](O)[C@H](O)[C@H](CC1CCCCC1)NC(=O)[C@H](Cc1c[nH]cn1)NC(=O)[C@H](Cc1ccccc1)NC(=O)N1CCOCC1`, for which the inhibition against Pepsin A (Sus scrofa) and against Cathepsin D (Bos taurus) was 0% in each case. Further, the Ratio in data set [4] came to 2.5.
As for `CC(C)C[C@H](O)[C@H](O)[C@H](CC1CCCCC1)NC(=O)[C@H](Cc1c[nH]cn1)NC(=O)[C@H](CCc1ccccc1)NC(=O)N1CCOCC1`, the half-life with chymotrypsin stood at 9.6 min. The inhibition against Pepsin A (Sus scrofa) is 6%; against Cathepsin D (Bos taurus), 0%. The pIC50 at Renin [1] is 9.52; against Renin [2] it was 8.70. Also, the Ratio in data set [3] amounted to 6.7.
As to `CC(C)C[C@H](O)[C@H](O)[C@H](CC1CCCCC1)NC(=O)[C@H](Cc1c[nH]cn1)NC(=O)[C@H](Cc1ccccc1)NC(=O)N(C)CCO`, the results for the inhibition at Pepsin A (Sus scrofa) and at Cathepsin D (Bos taurus) were 3% and 0%, respectively. In addition, in data set [3], the Ratio is 1.8.
On to `CC(C)C[C@H](O)[C@H](O)[C@H](CC1CCCCC1)NC(=O)[C@H](Cc1c[nH]cn1)NC(=O)/C(=C/c1ccccc1)NC(=O)N1CCOCC1`, for which the inhibition at Pepsin A (Sus scrofa) and at Cathepsin D (Bos taurus) was 0% in each case. Further, the results for the pIC50 at Renin [1] and at Renin [2] were 9.24 and 8.28, respectively. The Ratio in data set [3] stood at 9.1.
On to `CC(C)C[C@H](O)[C@H](O)[C@H](CC1CCCCC1)NC(=O)[C@H](Cc1c[nH]cn1)NC(=O)[C@H](Cc1ccccc1)NC(=O)N(C)C`, for which the half-life in the data set with chymotrypsin is 17.5 min. The inhibition amounted to 11% at Pepsin A (Sus scrofa) and 3% on Cathepsin D (Bos taurus). Moreover, the pIC50 on Renin [1] was 9.30; against Renin [2], 8.48. Besides, the Ratio in data set [3] was found to be 6.6.
Take `CC(C)C[C@H](O)[C@H](O)[C@H](CC1CCCCC1)NC(=O)[C@H](Cc1cnc[nH]1)NC(=O)[C@H](Cc1ccccc1)NC(=O)N1CCOCC1`: the half-life in the data set on chymotrypsin worked out at 2.2 min. The negative-log IC50 (pIC50) at Renin [1] is 9.46; on Renin [2] it was 9.05.
Regarding `CC(C)C[C@H](O)[C@H](O)[C@H](CC1CCCCC1)NC(=O)[C@H](Cc1c[nH]cn1)N(C)C(=O)[C@H](Cc1ccccc1)NC(=O)N1CCOCC1`, the inhibition on Pepsin A (Sus scrofa) and against Cathepsin D (Bos taurus) was 0% throughout. The pIC50 against Renin [1] is 9.03; against Renin [2], 8.60. Moreover, the Ratio in data set [3] worked out at 2.7.

By half-life is commonly meant the time needed for the level to fall by half in the phase considered. A higher half-life goes with slow loss. One may read the pIC50 as the negative decadic logarithm of the IC50, by convention in mol/L. Broadly, the inhibition is the relative decrease from the control value, in per cent.
